Reference: ChEMBL document CHEMBL2385036, “Peptaibols, tetramic acid derivatives, isocoumarins, and sesquiterpenes from a Bionectria sp. (MSX 47401)” (J Nat Prod, 2013)
≈ marks a conversion by molar mass, not a printed value. Calls of active or inactive are those of the source. The calls are words filed in the database; no cut-off is given here.

How the values were obtained:
SF-268 = test: Cytotoxicity against human SF268 cells after 72 hrs by MTS assay; format: functional, cell-based
How it was run: (§1)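 Cell lines were MCF-7 human breast carcinoma (Karmanos Cancer Center), NCI-H460 human large cell lung carcinoma (ATCC HTB-177) and SF-268 human astrocytoma (NCI Developmental Therapeutics Program). The cytotoxicity protocol followed an earlier report.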

Aspergillus niger = test: Antifungal activity against Aspergillus niger after 7 days by broth microdilution method; format: functional; settings: 168 h
How it was run: (§2)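 MIC by broth method: cultures diluted 10- to 100,000-fold in growth medium, with both undiluted cultures and the dilutions used as inocula; each measurement run in duplicate.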

Staphylococcus aureus [1] = test: Antimicrobial activity against methicillin-resistant Staphylococcus aureus GU 52300 after 7 days by broth microdilution method; format: functional; settings: GU 52300, 168 h
How it was run: (§3)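 MIC read-out; inocula were undiluted cultures plus cultures diluted 10- to 100,000-fold in growth medium. All measurements were run in duplicate.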

Staphylococcus aureus [2] = test: Antimicrobial activity against methicillin-resistant Staphylococcus aureus GU 53016 after 7 days by broth microdilution method; format: functional; settings: GU 53016, 168 h; how it was run: as §3
Staphylococcus aureus [3] = test: Antimicrobial activity against methicillin-resistant Staphylococcus aureus ATCC 43300 after 7 days by broth microdilution method; format: functional; settings: ATCC 43300, 168 h; how it was run: as §3
Staphylococcus aureus [4] = test: Antimicrobial activity against Staphylococcus aureus ATCC 6538 after 7 days by broth microdilution method; format: functional; settings: ATCC 6538, 168 h; how it was run: as §3
Staphylococcus aureus [5] = test: Antimicrobial activity against methicillin-resistant Staphylococcus aureus GU 36361 after 7 days by broth microdilution method; format: functional; settings: GU 36361, 168 h; how it was run: as §3
Staphylococcus aureus [6] = test: Antimicrobial activity against methicillin-resistant Staphylococcus aureus GU 34380 after 7 days by broth microdilution method; format: functional; settings: GU 34380, 168 h; how it was run: as §3
MCF7 = test: Cytotoxicity against human MCF7 cells after 72 hrs by MTS assay; format: functional, cell-based; how it was run: as §1
Cryptococcus neoformans = test: Antifungal activity against Cryptococcus neoformans after 7 days by broth microdilution method; format: functional; settings: 168 h; how it was run: as §2
Staphylococcus aureus [7] = test: Antimicrobial activity against methicillin-resistant Staphylococcus aureus GU 34864 after 7 days by broth microdilution method; format: functional; settings: GU 34864, 168 h; how it was run: as §3
Staphylococcus aureus [8] = test: Antimicrobial activity against methicillin-resistant Staphylococcus aureus DA 1 after 7 days by broth microdilution method; format: functional; settings: DA 1, 168 h; how it was run: as §3
Candida albicans = test: Antifungal activity against Candida albicans after 7 days by broth microdilution method; format: functional; settings: 168 h; how it was run: as §2
NCI-H460 = test: Cytotoxicity against human NCI-H460 cells after 72 hrs by MTS assay; format: functional, cell-based; how it was run: as §1

Structure (SMILES)	Activity (SF-268)	MIC (Aspergillus niger) [µg/mL]	MIC (Staphylococcus aureus [1]) [µg/mL]	MIC (Staphylococcus aureus [2]) [µg/mL]	MIC (Staphylococcus aureus [3]) [µg/mL]	MIC (Staphylococcus aureus [4]) [µg/mL]	MIC (Staphylococcus aureus [5]) [µg/mL]	MIC (Staphylococcus aureus [6]) [µg/mL]	Activity (MCF7)	MIC (Cryptococcus neoformans) [µg/mL]	MIC (Staphylococcus aureus [7]) [µg/mL]	MIC (Staphylococcus aureus [8]) [µg/mL]	MIC (Candida albicans) [µg/mL]	Activity (NCI-H460)	IC50 (SF-268; SF-268, 72 h) [µM]	IC50 (MCF7; MCF7, 72 h) [µM]	IC50 (NCI-H460; NCI-H460, 72 h) [µM]
CC(CCCCCCCCC(=O)CCCCCCCCC[C@@H](O)CO)C(=O)C1=C(O)[C@H](Cc2ccc(O)cc2)NC1=O (some centres not stated) [VIRGINEONE AGLYCONE]	inactive	> 88	5.5 (≈ 9.36 µM)	2.8 (≈ 4.76 µM)	2.8 (≈ 4.76 µM)	2.8 (≈ 4.76 µM)	5.5 (≈ 9.36 µM)	2.8 (≈ 4.76 µM)	inactive	> 88	2.8 (≈ 4.76 µM)	2.8 (≈ 4.76 µM)	> 88	inactive	–	–	–
CC[C@H](C)[C@@H](NC(=O)[C@@](C)(CC)NC(=O)[C@@H]1C[C@@H](O)CN1C(=O)[C@@](C)(CC)NC(=O)[C@@](C)(CC)NC(=O)C(C)(C)NC(=O)[C@@H]1C[C@@H](O)CN1C(=O)[C@@](C)(CC)NC(=O)[C@H](CC(C)C)NC(=O)[C@@H]1C[C@@H](O)CN1C(=O)[C@](C)(CC)NC(=O)[C@H](CC(C)C)NC(=O)[C@@H]1C[C@@H](O)CN1C(=O)C(C)(C)NC(C)=O)C(=O)O[C@@H]([C@H](O)[C@H](O)CO)[C@H](O)CO	–	> 118	> 118	> 118	> 118	> 118	> 118	> 118	–	> 118	> 118	> 118	> 118	–	–	–	–
CN[C@H](CC(C)C)C(=O)N[C@H]1C(=O)N[C@@H](CC(N)=O)C(=O)N[C@H]2C(=O)N[C@H]3C(=O)N[C@H](C(=O)N[C@H](C(=O)O)c4cc(O)cc(O)c4-c4cc3ccc4O)[C@H](O)c3ccc(c(Cl)c3)Oc3cc2cc(c3O[C@@H]2O[C@H](CO)[C@@H](O)[C@H](O)[C@H]2O[C@H]2C[C@](C)(N)[C@H](O)[C@H](C)O2)Oc2ccc(cc2Cl)[C@H]1O [VANCOMYCIN]	–	–	–	0.38 (≈ 0.262 µM)	0.25 (≈ 0.173 µM)	0.25 (≈ 0.173 µM)	0.75 (≈ 0.518 µM)	–	–	–	0.38 (≈ 0.262 µM)	0.25 (≈ 0.173 µM)	–	–	–	–	–
CC(CCCCCCCCC(=O)CCCCCCCCC[C@@H](O)CO[C@@H]1O[C@H](CO)[C@@H](O)[C@H](O)[C@H]1O)C(=O)C1=C(O)C(Cc2ccc(O)cc2)=NC1=O (some centres not stated)	inactive	> 55	28 (≈ 37.4 µM)	28 (≈ 37.4 µM)	14 (≈ 18.7 µM)	14 (≈ 18.7 µM)	28 (≈ 37.4 µM)	14 (≈ 18.7 µM)	inactive	> 55	14 (≈ 18.7 µM)	14 (≈ 18.7 µM)	> 55	inactive	–	–	–
CC(=O)c1coc(=O)c2c(O)cc(O)c(C)c12	–	–	–	–	–	–	–	–	–	–	–	–	–	–	> 10	> 10	> 10
CC(CCCCCCCCC(=O)CCCCCCCCCC(O)CO[C@@H]1O[C@H](CO)[C@@H](O)[C@H](O)[C@@H]1O)C(=O)C1=C(O)C(Cc2ccc(O)cc2)NC1=O (some centres not stated) [VIRGINEONE]	inactive	14.4 (≈ 19.2 µM)	7.2 (≈ 9.6 µM)	7.2 (≈ 9.6 µM)	7.2 (≈ 9.6 µM)	7.2 (≈ 9.6 µM)	7.2 (≈ 9.6 µM)	7.2 (≈ 9.6 µM)	inactive	14.4 (≈ 19.2 µM)	7.2 (≈ 9.6 µM)	7.2 (≈ 9.6 µM)	14.4 (≈ 19.2 µM)	inactive	–	–	–
C[C@@H]1[C@H](O)[C@@H](C)/C=C/C=C/C=C/C=C/C=C/C=C/C=C/[C@H](O[C@@H]2O[C@H](C)[C@@H](O)[C@H](N)[C@@H]2O)C[C@@H]2O[C@](O)(C[C@@H](O)C[C@@H](O)[C@H](O)CC[C@@H](O)C[C@@H](O)CC(=O)O[C@H]1C)C[C@H](O)[C@H]2C(=O)O [AMPHOTERICIN B]	–	100 (≈ 108 µM)	–	–	–	–	–	–	–	25 (≈ 27.1 µM)	–	–	25 (≈ 27.1 µM)	–	–	–	–
CC[C@H](C)[C@@H](NC(=O)[C@@](C)(CC)NC(=O)[C@@H]1C[C@@H](O)CN1C(=O)C(C)(C)NC(=O)[C@@](C)(CC)NC(=O)C(C)(C)NC(=O)[C@@H]1C[C@@H](O)CN1C(=O)[C@@](C)(CC)NC(=O)[C@H](CC(C)C)NC(=O)[C@@H]1C[C@@H](O)CN1C(=O)[C@](C)(CC)NC(=O)[C@H](CC(C)C)NC(=O)[C@@H]1C[C@@H](O)CN1C(=O)C(C)(C)NC(C)=O)C(=O)O[C@@H]([C@H](O)[C@H](O)CO)[C@H](O)CO [CLONOSTACHIN]	–	> 118	> 118	> 118	> 118	> 118	> 118	> 118	–	> 118	> 118	> 118	> 118	–	–	–	–
CC1=CC[C@H]([C@](C)(O)CCC(O)C(C)(C)O)CC1 (some centres not stated)	–	> 118	> 118	> 118	> 118	> 118	> 118	> 118	–	> 118	> 118	> 118	> 118	–	–	–	–
